pIC50: −log10 of the molar value. The source made the active and inactive calls. The rule behind the calls is not given here.
How the values were obtained:
A549 [1] = assay: Cell cycle arrest in human A549 cells assessed as accumulation at sub-G0 phase at 50 nM after 24 hrs by propidium iodide staining based flow cytometry (reference value: 2 +/- 1%); assay type: functional
How it was run: (§1)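 A549 cells maintained in DMEM (1 g/L glucose, 2 mM glutamine, penicillin/streptomycin/amphotericin B, 10% FBS) and treated for 24 h. Cells were then fixed, RNase-treated and stained with propidium iodide. DNA content was measured by flow cytometry to give cell-cycle phase distribution, including a sub-G1 peak. Data are means (±SD) of two experiments.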

HT-29 [2] = assay: Downregulation of c-Myc gene expression in human HT-29 cells assessed as c-Myc mRNA level at 10 nM after 48 hrs by RT-PCR method (reference value: 100%); assay type: functional
How it was run: (§2)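 HT-29 cells were taken at 70–80% confluence and seeded at 1.5 x 10^5 per well. After 24 h they were exposed to compound for 48 h. Total RNA was isolated and TaqMan RT-qPCR run for VEGF-A, c-MYC and hTERT, normalized to β-actin. Expression is given as percent of DMSO control, with at least three measurements and one-sample t-tests.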

A549 [3] = assay: Cell cycle arrest in human A549 cells assessed as accumulation at G2/M phase at 50 nM after 24 hrs by propidium iodide staining based flow cytometry (reference value: 11 +/- 4%); assay type: functional; how it was run: as §1
HT-29 [4] = assay: Downregulation of c-Myc gene expression in human HT-29 cells assessed as c-Myc mRNA level at 40 nM after 48 hrs by RT-PCR method (reference value: 100%); assay type: functional; how it was run: as §2
HT-29 [5] = assay: Inhibition of VEGF protein secretion in human HT-29 cells assessed as VEGF protein level at 10 nM after 48 hrs by ELISA (reference value: 100%); assay type: functional; set-up: scale not given: the % may be the effect or the level left
A549 [6] = assay: Cell cycle arrest in human A549 cells assessed as accumulation at S phase at 50 nM after 24 hrs by propidium iodide staining based flow cytometry (reference value: 15 +/- 6%); assay type: functional; how it was run: as §1
HT-29 [7] = assay: Downregulation of hTERT gene expression in human HT-29 cells assessed as hTERT mRNA level at 10 nM after 48 hrs by RT-PCR method (reference value: 100%); assay type: functional; how it was run: as §2
A549 [8] = assay: Cell cycle arrest in human A549 cells assessed as accumulation at G0/G1 phase at 50 nM after 24 hrs by propidium iodide staining based flow cytometry (reference value: 73 +/- 3%); assay type: functional; how it was run: as §1
HT-29 [9] = assay: Downregulation of hTERT gene expression in human HT-29 cells assessed as hTERT mRNA level at 40 nM after 48 hrs by RT-PCR method (reference value: 100%); assay type: functional; how it was run: as §2
A549 [10] = assay: Antiproliferative activity against human A549 cells after 2 days by MTT assay; assay type: functional, cell-based; settings: A549, 48 h
HT-29 [11] = assay: Downregulation of VEGF gene expression in human HT-29 cells assessed as VEGF mRNA level at 40 nM after 48 hrs by RT-PCR method (reference value: 100%); assay type: functional; how it was run: as §2
HT-29 [12] = assay: Downregulation of VEGF gene expression in human HT-29 cells assessed as VEGF mRNA level at 10 nM after 48 hrs by RT-PCR method (reference value: 100%); assay type: functional; how it was run: as §2
HT-29 [13] = assay: Inhibition of VEGF protein secretion in human HT-29 cells assessed as VEGF protein level at 40 nM after 48 hrs by ELISA (reference value: 100%); assay type: functional; set-up: scale not given: the % may be the effect or the level left
A549 [14] = assay: Cell cycle arrest in human A549 cells assessed as accumulation at G2/M phase at 20 nM after 24 hrs by propidium iodide staining based flow cytometry (reference value: 11 +/- 4%); assay type: functional; how it was run: as §1
HT-29 [15] = assay: Antiproliferative activity against human HT-29 cells after 2 days by MTT assay; assay type: functional, cell-based; settings: HT-29, 48 h
A549 [16] = assay: Cell cycle arrest in human A549 cells assessed as accumulation at S phase at 20 nM after 24 hrs by propidium iodide staining based flow cytometry (reference value: 15 +/- 6%); assay type: functional; how it was run: as §1
A549 [17] = assay: Cell cycle arrest in human A549 cells assessed as accumulation at G2/M phase at 3 nM after 24 hrs by propidium iodide staining based flow cytometry; assay type: functional; how it was run: as §1
HEK293 = assay: Antiproliferative activity against HEK293 cells after 2 days by MTT assay; assay type: ADME, cell-based; settings: Homo sapiens, HEK293, 48 h
HT-29 [18] = assay: Inhibition of VEGF protein secretion in human HT-29 cells assessed as VEGF protein level at 0.5 nM after 48 hrs by ELISA (reference value: 100%); assay type: functional; set-up: scale not given: the % may be the effect or the level left
A549 [19] = assay: Cell cycle arrest in human A549 cells assessed as accumulation at G0/G1 phase at 20 nM after 24 hrs by propidium iodide staining based flow cytometry (reference value: 73 +/- 3%); assay type: functional; how it was run: as §1
HT-29 [20] = assay: Downregulation of VEGF gene expression in human HT-29 cells assessed as VEGF mRNA level at 0.5 nM after 48 hrs by RT-PCR method (reference value: 100%); assay type: functional; how it was run: as §2
MCF7 = assay: Antiproliferative activity against human MCF7 cells after 2 days by MTT assay; assay type: functional, cell-based; settings: MCF7, 48 h
HT-29 [21] = assay: Downregulation of hTERT gene expression in human HT-29 cells assessed as hTERT mRNA level at 0.5 nM after 48 hrs by RT-PCR method (reference value: 100%); assay type: functional; how it was run: as §2
A549 [22] = assay: Cell cycle arrest in human A549 cells assessed as accumulation at sub-G0 phase at 20 nM after 24 hrs by propidium iodide staining based flow cytometry (reference value: 2 +/- 1%); assay type: functional; how it was run: as §1
HT-29 [23] = assay: Downregulation of c-Myc gene expression in human HT-29 cells assessed as c-Myc mRNA level at 0.5 nM after 48 hrs by RT-PCR method (reference value: 100%); assay type: functional; how it was run: as §2
HT-29 [24] = assay: Downregulation of c-Myc gene expression in human HT-29 cells assessed as c-Myc mRNA level at 9 nM after 48 hrs by RT-PCR method (reference value: 100%); assay type: functional; how it was run: as §2
HT-29 [25] = assay: Inhibition of VEGF protein secretion in human HT-29 cells assessed as VEGF protein level at 9 nM after 48 hrs by ELISA (reference value: 100%); assay type: functional; set-up: scale not given: the % may be the effect or the level left
HT-29 [26] = assay: Downregulation of VEGF gene expression in human HT-29 cells assessed as VEGF mRNA level at 9 nM after 48 hrs by RT-PCR method (reference value: 100%); assay type: functional; how it was run: as §2
HT-29 [27] = assay: Downregulation of hTERT gene expression in human HT-29 cells assessed as hTERT mRNA level at 9 nM after 48 hrs by RT-PCR method (reference value: 100%); assay type: functional; how it was run: as §2
HT-29 [28] = assay: Downregulation of c-Myc gene expression in human HT-29 cells assessed as c-Myc mRNA level at 2 nM after 48 hrs by RT-PCR method (reference value: 100%); assay type: functional; how it was run: as §2
HT-29 [29] = assay: Downregulation of hTERT gene expression in human HT-29 cells assessed as hTERT mRNA level at 2 nM after 48 hrs by RT-PCR method (reference value: 100%); assay type: functional; how it was run: as §2
HT-29 [30] = assay: Downregulation of VEGF gene expression in human HT-29 cells assessed as VEGF mRNA level at 2 nM after 48 hrs by RT-PCR method (reference value: 100%); assay type: functional; how it was run: as §2
HT-29 [31] = assay: Inhibition of VEGF protein secretion in human HT-29 cells assessed as VEGF protein level at 2 nM after 48 hrs by ELISA (reference value: 100%); assay type: functional; set-up: scale not given: the % may be the effect or the level left
HT-29 [32] = assay: Downregulation of hTERT gene expression in human HT-29 cells assessed as hTERT mRNA level at 30 nM after 48 hrs by RT-PCR method (reference value: 100%); assay type: functional; how it was run: as §2
HT-29 [33] = assay: Downregulation of VEGF gene expression in human HT-29 cells assessed as VEGF mRNA level at 30 nM after 48 hrs by RT-PCR method (reference value: 100%); assay type: functional; how it was run: as §2
HT-29 [34] = assay: Downregulation of c-Myc gene expression in human HT-29 cells assessed as c-Myc mRNA level at 30 nM after 48 hrs by RT-PCR method (reference value: 100%); assay type: functional; how it was run: as §2
HT-29 [35] = assay: Inhibition of VEGF protein secretion in human HT-29 cells assessed as VEGF protein level at 30 nM after 48 hrs by ELISA (reference value: 100%); assay type: functional; set-up: scale not given: the % may be the effect or the level left
HT-29 [36] = assay: Inhibition of VEGF protein secretion in human HT-29 cells assessed as VEGF protein level at 5 nM after 48 hrs by ELISA (reference value: 100%); assay type: functional; set-up: scale not given: the % may be the effect or the level left
HT-29 [37] = assay: Downregulation of VEGF gene expression in human HT-29 cells assessed as VEGF mRNA level at 5 nM after 48 hrs by RT-PCR method (reference value: 100%); assay type: functional; how it was run: as §2
HT-29 [38] = assay: Downregulation of c-Myc gene expression in human HT-29 cells assessed as c-Myc mRNA level at 5 nM after 48 hrs by RT-PCR method (reference value: 100%); assay type: functional; how it was run: as §2
HT-29 [39] = assay: Downregulation of hTERT gene expression in human HT-29 cells assessed as hTERT mRNA level at 5 nM after 48 hrs by RT-PCR method (reference value: 100%); assay type: functional; how it was run: as §2

Compound	Activity (A549 [1]) [%]	Activity (A549 [3]) [%]	Activity (A549 [6]) [%]	Activity (A549 [8]) [%]	pIC50 (A549 [10])	Activity (A549 [14]) [%]	pIC50 (HT-29 [15])	Activity (A549 [16]) [%]	Activity (A549 [17])	pIC50 (HEK293)	Activity (A549 [19]) [%]	pIC50 (MCF7)	Activity (A549 [22]) [%]	also measured
COc1cc2c(c(OC)c1OC)-c1ccc(OC)c(=O)cc1[C@@H](NC(C)=O)CC2 [COLCHICINE]	3	59	11	27	7.91									Activity (HT-29 [2]): >100%; Activity (HT-29 [4]): 32%; Activity (HT-29 [5]): 100%; Activity (HT-29 [7]): >100%; Activity (HT-29 [9]): 50%; Activity (HT-29 [11]): 41%; Activity (HT-29 [12]): >100%; Activity (HT-29 [13]): 61%
COc1cc2c(c(OC)c1OC)-c1ccc(OC)c(=O)cc1[C@@H](NC(=O)c1cccc(Br)c1)CC2					7.85	51	9.25	16	Active	8.96	29	9.44	4	Activity (HT-29 [18]): 79%; Activity (HT-29 [20]): 61%; Activity (HT-29 [21]): 91%; Activity (HT-29 [23]): 34%
COc1cc2c(c(OC)c1OC)-c1ccc(OC)c(=O)cc1[C@@H](NC(=O)c1ccc(Br)cc1)CC2					8.38	56	7.94	16	Active	8.11	25	8.05	4	Activity (HT-29 [24]): 41%; Activity (HT-29 [25]): 62%; Activity (HT-29 [26]): 37%; Activity (HT-29 [27]): >100%
COc1cc2c(c(OC)c1OC)-c1ccc(OC)c(=O)cc1[C@@H](NC(=O)c1cccc(C)c1)CC2	16	45	10	29	8.06		8.65			8.51		8.25		Activity (HT-29 [28]): 44%; Activity (HT-29 [29]): 74%; Activity (HT-29 [30]): 53%; Activity (HT-29 [31]): 76%
COc1cc2c(c(OC)c1OC)-c1ccc(OC)c(=O)cc1[C@@H](NC(=O)c1ccc(C(C)(C)C)cc1)CC2					7.44		7.49			7.24		7.62		Activity (HT-29 [32]): >100%; Activity (HT-29 [33]): 73%; Activity (HT-29 [34]): 82%; Activity (HT-29 [35]): 61%
COc1cc2c(c(OC)c1OC)-c1ccc(OC)c(=O)cc1[C@@H](NC(=O)c1ccccc1Br)CC2					7.89	47	8.24	22	Active	8.07	27	8.12	4	Activity (HT-29 [36]): 80%; Activity (HT-29 [37]): 57%; Activity (HT-29 [38]): 50%; Activity (HT-29 [39]): 88%

— ChEMBL document CHEMBL4196091 (Eur J Med Chem, 2018)
